Source: ChEMBL document CHEMBL1147559, “Synthesis and antitumor evaluation of benzoylphenylurea analogs” (Bioorg Med Chem Lett, 2004)

Key:
Type in all cases: functional, cell-based
HEp-2 [1] = assay: Cytotoxicity of compound against growth of human Hep2 cell line
How it was run: (§1)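 MTT dye-conversion assay. Cells kept in monolayer at 37 °C in humidified 5% CO2, trypsinized, seeded at 5 × 10³ cells/well and grown 24 h. Then treated 96 h with exponentially increasing drug concentrations in 10% FBS; compound stocks in DMSO. MTT (5 mg/mL in PBS) added for 3 h at 37 °C. Medium replaced with DMSO and OD read at 570 nm.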

HEp-2 [2] = assay: Inhibitory concentration of compound against growth of human Hep2 cell line; how it was run: as §1
BXPC-3 [3] = assay: Inhibitory concentration of compound against growth of human BxPC3 cell line; how it was run: as §1
MIA PaCa-2 [4] = assay: Inhibitory concentration of compound against growth of human Mia-Paca cell line; how it was run: as §1
A-431 = assay: Inhibitory concentration of compound against growth of human A431 cell line; Resistant; how it was run: as §1
PANC-1 = assay: Inhibitory concentration of compound against growth of human Panc-1 cell line; Resistant; how it was run: as §1
MIA PaCa-2 [5] = assay: Inhibitory concentration of compound against growth of human MIA PaCa cell line; Resistant; how it was run: as §1
HEp-2 [6] = assay: Inhibitory concentration of compound against growth of human Hep2 cell line; Resistant; how it was run: as §1
SNU-308 = assay: Inhibitory concentration of compound against growth of human SNU-308 cell line; Resistant; how it was run: as §1
BXPC-3 [7] = assay: Inhibitory concentration of compound against growth of human BxPC3 cell line; Resistant; how it was run: as §1
HuCCT-1 = assay: Inhibitory concentration of compound against growth of human HuCCT-1 cell line; Resistant; how it was run: as §1
HN006 cell line = assay: Inhibitory concentration of compound against growth of human HN006 cell line; Resistant; how it was run: as §1

## Cc1cc(NC(=O)N(C)C(=O)c2ccccc2N)ccc1Oc1ncc(Br)cn1
HEp-2 [1]
  IC50: 5000 nM

## Cc1cc(NC(=O)N(C)C(=O)c2ccccc2NC(=O)N(C)C(=O)c2ccccc2N)ccc1Oc1ncc(Br)cn1
HEp-2 [1]
  IC50: 5000 nM

## CNc1ccccc1C(=O)NC(=O)Nc1ccc(Oc2ncc(Br)cn2)c(C)c1
HEp-2 [2]
  IC50: 1000 nM
BXPC-3 [3]
  IC50: 1000 nM
MIA PaCa-2 [4]
  IC50: 1000 nM

## CNc1ccccc1C(=O)N(C)C(=O)Nc1ccc(Oc2ncc(Br)cn2)c(C)c1
A-431
  Activity: Resistant
PANC-1
  Activity: Resistant
MIA PaCa-2 [5]
  Activity: Resistant
HEp-2 [6]
  Activity: Resistant
SNU-308
  Activity: Resistant
BXPC-3 [7]
  Activity: Resistant
HuCCT-1
  Activity: Resistant
HN006 cell line
  Activity: Resistant
